Results taken from ChEMBL document CHEMBL3044755, “5-Methyl-1,2,3-thiadiazoles synthesized via ugi reaction and their fungicidal and antiviral activities” (J Agric Food Chem, 2010).

What was measured:
Tobacco mosaic virus [1] = experiment: In vivo antiviral activity against Tobacco mosaic virus (TMV) infected tobacco leaves assessed as inactivation effect at 500 ug/ml co-treated with virus for 30 min before inoculation onto leaves measured at 2-3 days after viral challenge; assay type: functional
Method in brief: (§1)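 TMV (5.88 10-2 μg/mL) mixed with equal volume of compound solution for 30 min, then rubbed onto upper three leaves of six-leaf tobacco; solvent on lower three leaves as control. Lesions counted 2-3 days later, three repetitions. Inhibition (%) = (CK − A)/CK × 100 from mean lesion counts.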

Nicotiana tabacum [2] = experiment: Induction of systemic acquired resistance activity in TMV infected-Nicotiana tabacum (tobacco) leaves at 100 ug/ml; assay type: functional
Method in brief: (§2)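 Tobacco/TMV system used for systemic acquired resistance induction. Inhibition ratio calculated from mean lesion numbers on inoculated leaves relative to corresponding control. Tiadinil and ribavirin run as controls.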

Tobacco mosaic virus [3] = experiment: In vivo antiviral activity against Tobacco mosaic virus (TMV) infected tobacco leaves assessed as protective effect at 500 ug/ml treated 12 hr before viral inoculation measured at 2-3 days after viral challenge; assay type: functional
Method in brief: (§3)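 Six-leaf tobacco; compound solution smeared over whole leaves, dried in greenhouse, then after 12 h TMV (5.88 10-2 μg/mL) rubbed onto upper three leaves, with solvent on lower three leaves as control. Local lesions counted 2-3 days post-inoculation, three repetitions. Inhibition (%) = (CK − A)/CK × 100 from mean lesion numbers.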

Cercospora beticola = experiment: Fungicidal activity against Cercospora beticola at 50 ug/ml by growth inhibition method; assay type: functional; conditions: read-out: GI
Method in brief: (§4)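 Mycelial growth inhibition on potato dextrose agar. The panel covered Alternaria solani, Botrytis cinerea, Cercospora arachidicola, C. beticola, Colletotrichum lagenarium, Fusarium oxysporum, Gibberella zeae, Puccinia triticina, Phytophthora infestans, Physalospora piricola, Pellicularia sasakii and Rhizoctonia solani.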

Nicotiana tabacum [4] = experiment: Induction of systemic acquired resistance activity in TMV infected-Nicotiana tabacum (tobacco) leaves at 50 ug/ml; assay type: functional; method in brief: as §2
Tobacco mosaic virus [5] = experiment: In vitro antiviral activity against Tobacco mosaic virus (TMV) infected tobacco leaves at 100 ug/ml; assay type: functional
Tobacco mosaic virus [6] = experiment: In vivo antiviral activity against Tobacco mosaic virus (TMV) infected tobacco leaves assessed as curative effect at 100 ug/ml treated after viral inoculation measured at 2-3 days after viral challenge; assay type: functional
Method in brief: (§5)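 Curative test: whole six-leaf tobacco leaves rubbed with TMV (5.88 10-2 μg/mL), dried in greenhouse, then compound smeared on upper three leaves and solvent on lower three as control. Local lesions scored 2-3 days after inoculation, three repetitions. Inhibition (%) = (CK − A)/CK × 100 on mean lesion numbers.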

Tobacco mosaic virus [7] = experiment: In vivo antiviral activity against Tobacco mosaic virus (TMV) infected tobacco leaves assessed as curative effect at 500 ug/ml treated after viral inoculation measured at 2-3 days after viral challenge; assay type: functional; method in brief: as §5
Nicotiana tabacum [8] = experiment: Phytotoxicity against Nicotiana tabacum (tobacco) plant; assay type: organism-based; conditions: in vivo
Fusarium graminearum = experiment: Fungicidal activity against Fusarium graminearum at 50 ug/ml by growth inhibition method; assay type: functional; conditions: read-out: GI; method in brief: as §4
Alternaria solani = experiment: Fungicidal activity against Alternaria solani at 50 ug/ml by growth inhibition method; assay type: functional; conditions: read-out: GI; method in brief: as §4
Colletotrichum lagenaria = experiment: Fungicidal activity against Colletotrichum lagenaria at 50 ug/ml by growth inhibition method; assay type: functional; conditions: read-out: GI; method in brief: as §4
Rhizoctonia solani = experiment: Fungicidal activity against Rhizoctonia solani at 50 ug/ml by growth inhibition method; assay type: functional; conditions: read-out: GI; method in brief: as §4
Tobacco mosaic virus [9] = experiment: In vivo antiviral activity against Tobacco mosaic virus (TMV) infected tobacco leaves assessed as protective effect at 100 ug/ml treated 12 hr before viral inoculation measured at 2-3 days after viral challenge; assay type: functional; method in brief: as §3
Tobacco mosaic virus [10] = experiment: In vitro antiviral activity against Tobacco mosaic virus (TMV) infected tobacco leaves at 500 ug/ml; assay type: functional
Thanatephorus cucumeris = experiment: Fungicidal activity against Thanatephorus cucumeris at 50 ug/ml by growth inhibition method; assay type: functional; conditions: read-out: GI; method in brief: as §4
Tobacco mosaic virus [11] = experiment: In vivo antiviral activity against Tobacco mosaic virus (TMV) infected tobacco leaves assessed as inactivation effect at 100 ug/ml co-treated with virus for 30 min before inoculation onto leaves measured at 2-3 days after viral challenge; assay type: functional; method in brief: as §1
Puccinia triticina = experiment: Fungicidal activity against Puccinia triticina at 50 ug/ml by growth inhibition method; assay type: functional; conditions: read-out: GI; method in brief: as §4
Phytophthora infestans = experiment: Fungicidal activity against Phytophthora infestans at 50 ug/ml by growth inhibition method; assay type: functional; conditions: read-out: GI; method in brief: as §4
Mycosphaerella arachidis = experiment: Fungicidal activity against Mycosphaerella arachidis at 50 ug/ml by growth inhibition method; assay type: functional; conditions: read-out: GI; method in brief: as §4
[12] = system: Botryosphaeria berengeriana; experiment: Fungicidal activity against Botryosphaeria berengeriana at 50 ug/ml by growth inhibition method; assay type: functional; conditions: read-out: GI; method in brief: as §4
Botrytis cinerea = experiment: Fungicidal activity against Botryotinia fuckeliana at 50 ug/ml by growth inhibition method; assay type: functional; conditions: read-out: GI; method in brief: as §4
Fusarium oxysporum = experiment: Fungicidal activity against Fusarium oxysporum at 50 ug/ml by growth inhibition method; assay type: functional; conditions: read-out: GI; method in brief: as §4
Tobacco mosaic virus [13] = experiment: In vitro antiviral activity against Tobacco mosaic virus (TMV) infected tobacco leaves at 200 ug/ml; assay type: functional

Row | Compound | Activity (Tobacco mosaic virus [1]) [%] | Activity (Nicotiana tabacum [2]) [%] | Activity (Tobacco mosaic virus [3]) [%] | inhibition of growth at 50 µg/mL (Cercospora beticola) [%] | Activity (Nicotiana tabacum [4]) [%] | Activity (Nicotiana tabacum [8]) | inhibition of growth at 50 µg/mL (Fusarium graminearum) [%] | inhibition of growth at 50 µg/mL (Alternaria solani) [%] | inhibition of growth at 50 µg/mL (Colletotrichum lagenaria) [%] | Activity (Tobacco mosaic virus [9]) [%] | inhibition at 500 µg/mL (Tobacco mosaic virus [10]) [%] | inhibition of growth at 50 µg/mL (Thanatephorus cucumeris) [%] | Activity (Tobacco mosaic virus [11]) [%] | inhibition of growth at 50 µg/mL (Phytophthora infestans) [%] | inhibition of growth at 50 µg/mL (Mycosphaerella arachidis) [%] | inhibition of growth at 50 µg/mL [12] [%] | inhibition of growth at 50 µg/mL (Botrytis cinerea) [%] | inhibition of growth at 50 µg/mL (Fusarium oxysporum) [%] | inhibition at 200 µg/mL (Tobacco mosaic virus [13]) [%] | also measured
1 | Cc1cccc(C(C(=O)NC2CCCCC2)N(C(=O)c2nnsc2C)c2ccc(C)c(F)c2)c1 (stereo not drawn) | 69 | 54 | 8 | 25 | 40 | Non-toxic | 36 | 6 | 0 | 10 | 29 | 0 | 38 | 1 | 0 | 0 | – | – | – | inhibition at 100 µg/mL (Tobacco mosaic virus [5]): 44%; Activity (Tobacco mosaic virus [6]): 29%; Activity (Tobacco mosaic virus [7]): 38%; inhibition of growth at 50 µg/mL (Rhizoctonia solani): 37%; inhibition of growth at 50 µg/mL (Puccinia triticina): 0%
2 | Cc1ccc(N(C(=O)c2nnsc2C)C(C(=O)NC2CCCCC2)c2cccc(O)c2)cc1F (stereo not drawn) | 67 | 76 | 44 | 25 | 32 | Non-toxic | 14 | 0 | 0 | 43 | 48 | 0 | 44 | 6 | 0 | 0 | – | – | – | inhibition at 100 µg/mL (Tobacco mosaic virus [5]): 25%; Activity (Tobacco mosaic virus [6]): 23%; Activity (Tobacco mosaic virus [7]): 57%; inhibition of growth at 50 µg/mL (Rhizoctonia solani): 30%; inhibition of growth at 50 µg/mL (Puccinia triticina): 0%
3 | Cc1ccc(N(C(=O)c2nnsc2C)C(C(=O)NC(C)C)c2ccccc2C(F)(F)F)cc1Cl (stereo not drawn) | – | – | – | 23 | – | – | 24 | 36 | 17 | – | 16 | 57 | – | 13 | 18 | 43 | 70 | 10 | 29 | –
4 | Cc1ccc(C(C(=O)NC(C)C)N(C(=O)c2nnsc2C)c2ccc(C)c(Cl)c2)cc1 (stereo not drawn) | – | – | – | 9 | – | – | 0 | 34 | 11 | – | 21 | 60 | – | 0 | 33 | 37 | 79 | 19 | 11 | –
5 | Cc1ccc(N(C(=O)c2nnsc2C)C(C(=O)NC(C)C)c2ccc(O)cc2)cc1Cl (stereo not drawn) | 64 | 41 | 36 | 17 | 23 | Non-toxic | 20 | 37 | 10 | 8 | 4 | 65 | 50 | 23 | 17 | 36 | 76 | 23 | 0 | –
6 | Cc1ccc(N(C(=O)c2nnsc2C)C(C(=O)NC(C)C)c2ccc([N+](=O)[O-])cc2)cc1Cl (stereo not drawn) | – | – | – | 9 | – | – | 4 | 39 | 4 | – | 19 | 60 | – | 21 | 17 | 33 | 79 | 23 | 14 | –
7 | Cc1ccc(N(C(=O)c2nnsc2C)C(C(=O)NC(C)C)c2ccc(Cl)cc2)cc1Cl (stereo not drawn) | – | – | – | 9 | – | – | 4 | 37 | 7 | – | 32 | 60 | – | 19 | 21 | 47 | 76 | 26 | 25 | –
8 | Cc1ccc(N(C(=O)c2nnsc2C)C(C(=O)NC(C)C)c2cccc(Cl)c2)cc1Cl (stereo not drawn) | – | – | – | 9 | – | – | 4 | 37 | 14 | – | 9 | 62 | – | 14 | 8 | 40 | 76 | 26 | 6 | –
9 | Cc1ccc(N(C(=O)c2nnsc2C)C(C(=O)NC(C)C)c2ccccc2Cl)cc1Cl (stereo not drawn) | – | – | – | 25 | – | – | 23 | 49 | 13 | – | 8 | 72 | – | 23 | 21 | 27 | 76 | 23 | 3 | –
10 | Cc1ccc(N(C(=O)c2nnsc2C)C(C(=O)NC(C)C)c2ccc(F)cc2)cc1Cl (stereo not drawn) | – | – | – | 25 | – | – | 27 | 42 | 17 | – | 19 | 63 | – | 5 | 13 | 36 | 70 | 14 | 14 | –
11 | Cc1ccc(N(C(=O)c2nnsc2C)C(C(=O)NC(C)C)c2ccc(C(F)(F)F)cc2)cc1Cl (stereo not drawn) | – | – | – | 17 | – | – | 67 | 35 | 7 | – | 34 | 56 | – | 0 | 25 | 11 | 70 | 12 | 32 | –
12 | Cc1ccc(N(C(=O)c2nnsc2C)C(C(=O)NC(C)C)c2cccc(C(F)(F)F)c2)cc1Cl (stereo not drawn) | – | – | – | 25 | – | – | 50 | 37 | 17 | – | 41 | 26 | – | 0 | 13 | 44 | 76 | 14 | 17 | –
13 | NC(=O)c1ncn([C@@H]2O[C@H](CO)[C@@H](O)[C@H]2O)n1 [RIBAVIRIN] | 59 | 28 | 59 | – | 31 | Non-toxic | – | – | – | 30 | 32 | – | 46 | – | – | – | – | – | – | inhibition at 100 µg/mL (Tobacco mosaic virus [5]): 20%
